According to publication PMC6016778 (Proceedings of the National Academy of Sciences of the …, 2018):
Read-outs that look alike come from different tables or passages of the source. Values belong to the molecule of their own block, whether it stands above or below them. Positions of bridges follow the written chain, without caps; N, C: chain ends. Non-standard residues stand in square brackets, D forms with d. Residues, ends and D or L forms follow the SMILES beside them. R8 = C=CCCCCCC[C@@](C)(N)C(=O)O; S5 = C=CCCC[C@](C)(N)C(=O)O

Key:
UVRAG coiled-coil domain [1] = assay: ITC
Sequence of UVRAG coiled-coil domain (Q8K245 whole entry, the tested form may be a part): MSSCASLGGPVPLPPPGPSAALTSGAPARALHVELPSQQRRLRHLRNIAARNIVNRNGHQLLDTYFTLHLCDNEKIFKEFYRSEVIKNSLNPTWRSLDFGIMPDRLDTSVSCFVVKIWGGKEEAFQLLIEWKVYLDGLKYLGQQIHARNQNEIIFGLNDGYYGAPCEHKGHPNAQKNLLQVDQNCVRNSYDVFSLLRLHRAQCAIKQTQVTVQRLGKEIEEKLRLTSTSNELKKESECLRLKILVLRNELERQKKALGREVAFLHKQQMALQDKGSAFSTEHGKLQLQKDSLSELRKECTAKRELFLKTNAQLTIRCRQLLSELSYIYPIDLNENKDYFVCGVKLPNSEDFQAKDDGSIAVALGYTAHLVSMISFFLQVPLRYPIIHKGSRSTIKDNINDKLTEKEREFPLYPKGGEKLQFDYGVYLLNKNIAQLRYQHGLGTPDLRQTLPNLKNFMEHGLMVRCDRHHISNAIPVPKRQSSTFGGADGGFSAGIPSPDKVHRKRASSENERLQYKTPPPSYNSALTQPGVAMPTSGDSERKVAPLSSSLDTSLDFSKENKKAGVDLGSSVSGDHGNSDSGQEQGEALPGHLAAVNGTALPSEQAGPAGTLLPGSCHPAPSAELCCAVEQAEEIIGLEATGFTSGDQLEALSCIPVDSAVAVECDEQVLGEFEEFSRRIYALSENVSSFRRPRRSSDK

[2] = biological target: Beclin 1 coiled-coil domain (Rattus norvegicus, UniProt Q91XJ1); assay: ITC binding of designed peptides to Beclin 1 coiled-coil domain
HEK293T cells [3] = assay: LC3-II and p62 Western blots after peptide treatment, HEK293T cells; format: cell-based; conditions: 3 h
Method in brief: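 HEK293T cells were treated 3 h with peptide or scrambled Tat control at 10 µM (low) or 20 µM (high) in the culture medium, without or with chloroquine. Lysates were Western blotted for LC3-I/LC3-II lipidation and p62 levels.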

[4] = test system: Beclin 1 self-association; assay: Co-IP of Beclin 1 self-association; format: cell-based; conditions: HEK293T
Method in brief: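 HEK293T cells co-transfected with GFP- and His-tagged Beclin 1. Peptide (stock 20 mM in water) was added at 20 µM either to the culture medium 6 h after transfection or to the lysate after lysis. A scrambled, unstapled Tat-fused control peptide was used at the same concentration. His-Beclin 1 association was then probed by co-IP.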

A549 cells = assay: MTT cytotoxicity / cell viability, A549 cells; format: cell-based; conditions: 12.5 and 25 µM, 5 h
[5] = test system: Beclin 1–UVRAG interaction; assay: Co-IP of Beclin 1–UVRAG interaction, HEK293T; format: cell-based; conditions: peptide 20 μM added to cell lysate
EGFR [6] = assay: EGFR degradation assay, HEK293T cells; format: cell-based; conditions: n = 3
Method in brief: (§1)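 Overexpression arm: cells were transfected with FLAG-UVRAG wild-type or Leu-to-Glu mutants, or vector. Cells were washed in PBS, serum-starved overnight in DMEM, then given DMEM with 20 mM Hepes, 0.2% BSA and 200 ng/mL EGF. Peptide arm: 20 µM peptide or control was added together with EGF. At each time point, 20 µg lysate was immunoblotted for EGFR, normalized to β-actin and to time 0. Three independent experiments, mean ± SEM.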

EGFR [7] = assay: EGFR degradation assay, H1975 cells; format: cell-based; conditions: peptide 20 μM, 15 h after EGF, n = 3
Method in brief: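 H1975 cells were serum-starved overnight in DMEM, then stimulated with 200 ng/mL EGF in DMEM with 20 mM Hepes and 0.2% BSA, together with 20 µM peptide or scrambled control. At each time point, 20 µg lysate was immunoblotted for EGFR. EGFR was normalized to β-actin and to time 0, from three independent experiments.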

[8] = test system: HeLa cells stably expressing GFP-LC3; assay: Confocal imaging of GFP-LC3 puncta in HeLa cells stably expressing GFP-LC3; format: cell-based; conditions: HeLa GFP-LC3, 3 h, n = 3
Method in brief: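 HeLa cells stably expressing GFP-LC3 were treated 3 h with peptide, scrambled control or water vehicle, with or without 25 µM chloroquine. Cells were imaged by confocal microscopy and GFP-LC3 puncta per cell were counted. Values are mean ± SEM, n = 3.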

EGFR [9] = assay: EGFR degradation assay, A549 cells; format: cell-based; conditions: n = 3
Method in brief: as §1

HEK293T cells [10] = assay: MTT cytotoxicity / cell viability, HEK293T cells; format: cell-based; conditions: 12.5 and 25 µM, 5 h
[11] = test system: Beclin 1–Atg14L interaction; assay: Co-IP of Beclin 1–Atg14L interaction, HEK293T; format: cell-based; conditions: peptide 20 μM added to cell lysate
UVRAG coiled-coil domain [12] = assay: ITC; remark: listed apart in the source
UVRAG coiled-coil domain [13] = format: binding; conditions: ITC, relative to wild type
[14] = test system: endogenous Beclin 1; EGFR; conditions: EGF-stimulated endocytic transport and lysosomal degradation of EGFR; cited from earlier work

Molecule: CC[C@H](C)[C@H](NC(=O)[C@H](CC(C)C)NC(=O)[C@H](CC(C)C)NC(=O)[C@H](CCCNC(=N)N)NC(=O)[C@H](CCCNC(=N)N)NC(=O)[C@H](CCCNC(=N)N)NC(=O)[C@H](CCC(N)=O)NC(=O)[C@H](CCCNC(=N)N)NC(=O)[C@H](CCCNC(=N)N)NC(=O)[C@H](CCCCN)NC(=O)[C@H](CCCCN)NC(=O)[C@H](CCCNC(=N)N)NC(=O)CNC(=O)[C@H](Cc1ccc(O)cc1)NC(C)=O)C(=O)N[C@@H](CO)C(=O)N[C@@H](CCC(=O)O)C(=O)N[C@@H](CC(C)C)C(=O)N[C@]1(C)CCCCCCC=CCCC[C@@](C)(C(=O)N[C@@H](C)C(N)=O)NC(=O)[C@H](CCCNC(=N)N)NC(=O)[C@H](CCC(N)=O)NC(=O)[C@H](CCCCN)NC(=O)[C@H](CCC(=O)O)NC(=O)[C@H](CCCNC(=N)N)NC(=O)[C@H](CC(=O)O)NC1=O [Tat-SP9] (Ac-YGRKKRRQRRRLLISEL[R8]DREKQR[S5]A-NH2; staple 18-25; N-terminus and C-terminus assumed)
Kd [2]: ~56.2 µM

Molecule: CCN(CC)CCCC(C)Nc1ccnc2cc(Cl)ccc12 (stereo not drawn) [CQ, chloroquine, reference compound]
p62 level with CQ treatment (HEK293T cells [3]; with CQ, even with Tat-SP4): elevated the p62 level

Molecule: CC[C@H](C)[C@H](NC(=O)[C@H](CC(C)C)NC(=O)[C@H](CCCNC(=N)N)NC(=O)[C@H](CCCNC(=N)N)NC(=O)[C@H](CCCNC(=N)N)NC(=O)[C@H](CCCNC(=N)N)NC(=O)[C@H](CCC(N)=O)NC(=O)[C@H](CCCNC(=N)N)NC(=O)[C@H](CCCNC(=N)N)NC(=O)[C@H](CCCCN)NC(=O)[C@H](CCCCN)NC(=O)[C@H](CCCNC(=N)N)NC(=O)CNC(=O)[C@H](Cc1ccc(O)cc1)NC(C)=O)C(=O)N[C@@H](CO)C(=O)N[C@@H](CCC(=O)O)C(=O)N[C@@H](CC(C)C)C(=O)N[C@]1(C)CCCCCCC=CCCC[C@@](C)(C(=O)N[C@@H](C)C(N)=O)NC(=O)[C@H](CCCNC(=N)N)NC(=O)[C@H](CCC(N)=O)NC(=O)[C@H](CCCCN)NC(=O)[C@H](CCC(=O)O)NC(=O)[C@H](CCCNC(=N)N)NC(=O)[C@H](CC(=O)O)NC1=O [Tat-SP4] (Ac-YGRKKRRQRRRRLISEL[R8]DREKQR[S5]A-NH2; staple 18-25)
Beclin 1 self-association (His-Beclin 1 pulled down by GFP-Beclin 1) ([4]; peptide 20 μM added to cell lysate): moderately reduced | Beclin 1 self-association (His-Beclin 1 pulled down by GFP-Beclin 1) ([4]; peptide 20 μM added to cell medium 6 h posttransfection): more prominent | Kd [2]: ~6.8 µM | cytotoxicity (MTT) (A549 cells): negligible cytotoxicity | endogenous Beclin 1 pulled down by FLAG-UVRAG [5]: significantly more endogenous Beclin 1 | EGFR remaining (EGFR [6]; peptide 20 μM, 60 min post EGF (200 ng/mL)): ~30% | EGFR degradation (EGFR [7]): ~50% | increase in GFP-LC3 dot numbers (autophagosomes) ([8]; absence of CQ): approximately twofold | increase in GFP-LC3 dot numbers (autophagosomes) ([8]; presence of 25 μM CQ): approximately twofold | EGFR remaining (EGFR [9]; A549, peptide 20 μM, 2 h after EGF): ~75% | EGFR remaining (EGFR [9]; A549, peptide 20 μM, 5 h after EGF): ~25% | increase in LC3-II level (HEK293T cells [3]; 10 μM, with CQ, n = 3): approximately threefold | increase in LC3-II level (HEK293T cells [3]; 10 μM, without CQ, n = 3): approximately twofold | increase in LC3-II level (HEK293T cells [3]; 20 μM, with CQ, n = 3): approximately fivefold | increase in LC3-II level (HEK293T cells [3]; 20 μM, without CQ, n = 3): approximately threefold | reduction of p62 level (HEK293T cells [3]; without CQ, n = 3): ~50% | cytotoxicity (MTT) (HEK293T cells [10]): negligible cytotoxicity | endogenous Beclin 1 pulled down by Atg14L-GFP [11]: significantly enhanced

B1: R203E (protein)
chain: DSEQLQRELKELALEEERLIQELEDVEKNEKVVAENLEKVQAEAERLDQEEAQYQREYSEFKRQQLELDDELKSVENQMRYAQMQLDKLKK
reduction of binding affinity of Beclin 1–UVRAG interaction (UVRAG coiled-coil domain [13]): approximately three- to fivefold

B3: wild-type UVRAG: wild-type UVRAG (full length Mus musculus in cells; coiled-coil construct in vitro) (protein)
chain: MSASASVGGPVPQPPPGPAAALPPGSAARALHVELPSQQRRLRHLRNIAARNIVNRNGHQLLDTYFTLHLCSTEKIYKEFYRSEVIKNSLNPTWRSLDFGIMPDRLDTSVSCFVVKIWGGKENIYQLLIEWKVCLDGLKYLGQQIHARNQNEIIFGLNDGYYGAPFEHKGYSNAQKTILLQVDQNCVRNSYDVFSLLRLHRAQCAIKQTQVTVQKIGKEIEEKLRLTSTSNELKKKSECLQLKILVLQNELERQKKALGREVALLHKQQIALQDKGSAFSAEHLKLQLQKESLNELRKECTAKRELFLKTNAQLTIRCRQLLSELSYIYPIDLNEHKDYFVCGVKLPNSEDFQAKDDGSIAVALGYTAHLVSMISFFLQVPLRYPIIHKGSRSTIKDNINDKLTEKEREFPLYPKGGEKLQFDYGVYLLNKNIAQLRYQHGLGTPDLRQTLPNLKNFMEHGLMVRCDRHHTSSAIPVPKRQSSIFGGADVGFSGGIPSPDKGHRKRASSENERLQYKTPPPSYNSALAQPVTTVPSMGETERKITSLSSSLDTSLDFSKENKKKGEDLVGSLNGGHANVHPSQEQGEALSGHRATVNGTLLPSEQAGSASVQLPGEFHPVSEAELCCTVEQAEEIIGLEATGFASGDQLEAFNCIPVDSAVAVECDEQVLGEFEEFSRRIYALNENVSSFRRPRRSSDK
modifications: left off: FLAG, end not stated, kept
endolysosomal trafficking on overexpression [14]: enhanced endolysosomal trafficking | EGFR remaining (EGFR [6]; UVRAG overexpression, 120 min post EGF (200 ng/mL)): ~10% | EGFR remaining (EGFR [9]; A549, UVRAG overexpression, 3 h after EGF (200 ng/mL)): ~40% | EGFR remaining (EGFR [9]; A549, UVRAG overexpression, 5 h after EGF (200 ng/mL)): ~5%

More lines, now with the values ahead:

Kd (UVRAG coiled-coil domain [1]): 10 µM
Molecule: Beclin 1 coiled-coil region L210E (from UniProt Q91XJ1 174-264) (domain or fragment)

Kd (UVRAG coiled-coil domain [1]): 10 µM
Molecule: Beclin 1 coiled-coil region R203E (from UniProt Q91XJ1 174-264) (domain or fragment)

Kd (UVRAG coiled-coil domain [1]): 3 µM | Kd (UVRAG coiled-coil domain [12]): 0.3 µM
Molecule: Beclin 1 coiled-coil domain (from UniProt Q91XJ1 174-264) (domain or fragment)

reduction of binding affinity of Beclin 1–UVRAG interaction (UVRAG coiled-coil domain [13]): approximately three- to fivefold
B2: L210E (protein)
chain: DSEQLQRELKELALEEERLIQELEDVEKNRKVVAENEEKVQAEAERLDQEEAQYQREYSEFKRQQLELDDELKSVENQMRYAQMQLDKLKK
